Data reported in ChEMBL document CHEMBL4184106, “Discovering alkylamide derivatives of bexarotene as new therapeutic agents against triple-negative breast cancer” (Bioorg Med Chem Lett, 2018).
Calls of active or inactive are those of the source. The rule behind the calls is not given here.

Columns and labels:
MDA-MB-231 [1] = experiment: Cytotoxicity against human MDA-MB-231 cells assessed as reduction in cell viability at 5 uM by MTT assay; type: functional
MCF7 [2] = experiment: Cytotoxicity against human MCF7 cells assessed as reduction in cell viability at 5 uM by MTT assay; type: functional
MCF7 [3] = experiment: Induction of apoptosis in human MCF7 cells assessed as ratio of cleaved caspase-3 to beta-actin level at 5 uM by western blot analysis (reference value: 1); type: functional
MDA-MB-231 [4] = experiment: Effect on epithelial-mesenchymal transition in human MDA-MB-231 cells assessed as ratio of slug to beta-actin level at 5 uM by Western blot analysis (reference value: 1); type: functional
MCF7 [5] = experiment: Inhibition of mammosphere formation in human MCF7 cells assessed as ratio of Sox2 to beta actin level at 5 uM by Western blot analysis (Rvb= 1); type: functional
In short: (§1)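 Post-treatment cell lysates were probed by Western blot for CSC markers, with β-actin as the loading control. Band densitometry was normalized to DMSO-treated samples.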

BT-549 [6] = experiment: Effect on beta-catenin translocation in cytosolic fraction of human BT549 cells assessed as ratio of beta-catenin to beta-actin level at 5 uM by Western blot analysis (reference value: 1); type: functional
MCF7 [7] = experiment: Inhibition of mammosphere formation in human MCF7 cells assessed as ratio of Nanog to beta actin level at 5 uM by Western blot analysis (Rvb= 1); type: functional; in short: as §1
MDA-MB-231 [8] = experiment: Induction of apoptosis in nuclear fractions of human MDA-MB-231 cells assessed as ratio of PARP to beta-actin level at 5 uM by western blot analysis (reference value: 1); type: functional
BT-549 [9] = experiment: Cytotoxicity against human BT549 cells assessed as reduction in cell viability by MTT assay; type: functional, cell-based
MDA-MB-231 [10] = experiment: Induction of apoptosis in human MDA-MB-231 cells assessed as ratio of cleaved caspase-9 to beta-actin level at 5 uM by western blot analysis (reference value: 1); type: functional
MDA-MB-231 [11] = experiment: Down regulation of KLF4 expression in human MDA-MB-231 cells at 5 uM by Western blot analysis; type: functional
MDA-MB-231 [12] = experiment: Anti-migratory activity against human MDA-MB-231 cells assessed as reduction in wound closure at 2 uM up to 24 hrs by wound-healing assay; type: functional, cell-based
In short: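 MDA-MB-231 monolayer was scratched to make a wound gap. Cells were treated alongside a DMSO vehicle control, and migration into the gap was imaged at 24 h.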

MDA-MB-231 [13] = experiment: Inhibition of mammosphere formation in human MDA-MB-231 cells assessed as ratio of C-Myc to beta actin level at 5 uM by Western blot analysis (Rvb= 1); type: functional; in short: as §1

C=C(c1ccc(C(=O)NCCN2CCCC2)cc1)c1cc2c(cc1C)C(C)(C)CCC2(C)C
Activity (MDA-MB-231 [1]): 60%
Activity (MCF7 [2]): 40%
Ratio (MCF7 [3]): 1
Ratio (MDA-MB-231 [4]): 1
Ratio (MCF7 [5]): 0.4
Ratio (BT-549 [6]): 2.4
Ratio (MCF7 [7]): 0.8
Ratio (MDA-MB-231 [8]): 0.9
EC50 (BT-549 [9]): < 10 µM
Ratio (MDA-MB-231 [10]): 1.7
Activity (MDA-MB-231 [11]): 50%
Activity (MDA-MB-231 [12]): Active
Ratio (MDA-MB-231 [13]): 1.1
